Activity calls are given as the source filed them. The calls are words filed in the database; no cut-off is given here.
These compounds were tested against T1, G protein-coupled receptor 88 (Homo sapiens, UniProt Q9GZN0) (assay: Agonist activity at PPLS-HA-tagged-GPR88 (unknown origin) expressed in CHO cells assessed as inhibition of forskolin-stimulated cAMP production measured after 30 mins by TR-FRET assay).
Assay type: functional, cell-based

T1 sequence (Q9GZN0 whole entry): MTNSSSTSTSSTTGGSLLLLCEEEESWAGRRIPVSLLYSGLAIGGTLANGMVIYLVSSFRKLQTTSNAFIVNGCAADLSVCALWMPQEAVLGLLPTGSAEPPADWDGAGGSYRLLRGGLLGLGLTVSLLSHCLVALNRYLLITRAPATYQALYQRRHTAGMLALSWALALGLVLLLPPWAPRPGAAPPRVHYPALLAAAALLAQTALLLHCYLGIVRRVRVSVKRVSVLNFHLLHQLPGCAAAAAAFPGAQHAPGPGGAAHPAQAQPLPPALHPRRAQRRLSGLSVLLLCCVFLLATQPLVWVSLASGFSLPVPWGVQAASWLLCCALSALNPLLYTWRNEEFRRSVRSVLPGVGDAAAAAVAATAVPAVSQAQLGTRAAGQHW

**Q.** How did the EC50 turn out when `CCCC(C)COc1ccc([C@@H](NC(=O)[C@@H](C)c2ccccc2)C(=O)OC)cc1` (stereo not given in full) was run?
**A.** 538 nM

**Q.** With `CCCC(C)COc1ccc([C@H](CO)NC(=O)CCCc2ccccc2)cc1` (stereo not given in full) as the compound, how does the EC50 read?
**A.** 1440 nM

**Q.** For `CCCC(C)COc1ccc([C@@H](NC(=O)Cc2ccc(C#N)cc2)C(=O)OC)cc1` (stereo not given in full), which EC50 is on record?
**A.** > 10000 nM

**Q.** With `CCCC(C)COc1ccc([C@@H](NC(=O)Cc2ccc(OC)cc2)C(=O)OC)cc1` (stereo not given in full) as the compound, how does the EC50 read?
**A.** 9570 nM

**Q.** `CCCC(C)COc1ccc([C@H](CO)NC(=O)CCc2ccccc2)cc1` (stereo not given in full) was tested. Which EC50 did it give?
**A.** 345 nM

**Q.** `CCCC(C)COc1ccc([C@@H](NC(=O)Cc2ccc(C)cc2)C(=O)OC)cc1` (stereo not given in full) was tested. Which EC50 did it give?
**A.** 3700 nM

**Q.** Which EC50 does the source give for `CCCC(C)COc1ccc([C@H](CO)NC(=O)Cc2ccccc2)cc1` (stereo not given in full) here?
**A.** 487 nM

**Q.** With `CCCC(C)COc1ccc([C@@H](NC(=O)[C@@H](CC)c2ccccc2)C(=O)OC)cc1` (stereo not given in full) as the compound, how does the EC50 read?
**A.** 583 nM

**Q.** Which EC50 does the source give for `CCCC(C)COc1ccc([C@@H](NC(=O)Cc2cccc(F)c2)C(=O)OC)cc1` (stereo not given in full) here?
**A.** 3910 nM

**Q.** Which EC50 does the source give for `CCCC(C)COc1ccc([C@H](CO)NC(=O)[C@@H](CC)c2ccccc2)cc1` (stereo not given in full) here?
**A.** 145 nM

**Q.** How did the EC50 turn out when `CCCC(C)COc1ccc([C@@H](NC(=O)Cc2ccccc2)C(=O)OC)cc1` (stereo not given in full) was run?
**A.** 2630 nM

**Q.** Which EC50 does the source give for `CCCC(C)COc1ccc([C@@H](NC(=O)[C@@H](C)c2ccccc2)C(=O)O)cc1` (stereo not given in full) here?
**A.** > 10000 nM

**Q.** With `CCCC(C)COc1ccc([C@@H](NC(=O)C(C)C2CCCCC2)C(=O)OC)cc1` (mixture of isomers) as the compound, how does the EC50 read?
**A.** > 10000 nM

**Q.** For `CCCC(C)COc1ccc([C@@H](NC(=O)Cc2ccc(F)cc2)C(=O)OC)cc1` (stereo not given in full), which EC50 is on record?
**A.** 5860 nM

**Q.** How did the EC50 turn out when `CCCC(C)COc1ccc([C@@H](NC(=O)Cc2ccccc2F)C(=O)OC)cc1` (stereo not given in full) was run?
**A.** 7870 nM

**Q.** Which EC50 does the source give for `CCCC(C)COc1ccc([C@H](CN=[N+]=[N-])NC(=O)[C@@H](C)c2ccccc2)cc1` (stereo not given in full) here?
**A.** 134 nM

The compounds below were run against T1, G protein-coupled receptor 88 (assay: Agonist activity at PPLS-HA-tagged-GPR88 (unknown origin) expressed in CHO cells assessed as inhibition of forskolin-stimulated cAMP production at 1 uM measured after 30 mins by TR-FRET assay).
Assay type: functional, cell-based
In short: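 Stable PPLS-HA-GPR88 CHO cells lifted with versene, 4,000 cells/well in HBSS with 5 mM HEPES, 0.1% BSA and 0.5 mM IBMX (pH 7.4). Single 1 μM test compound plus forskolin (300 nM at 4× final), 30 min at RT. Eu-cAMP tracer and ULight-anti-cAMP added, TR-FRET read (ex 337 nm) after 1 h at RT. Activity expressed as percentage of reference-agonist TR-FRET signal.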

**Q.** Which agonist activity call does the source give for `CCCC(C)COc1ccc([C@@H](NC(=O)[C@@H](C)c2ccccc2)C(=O)OC)cc1` (stereo not given in full) here?
**A.** Active

**Q.** For `CCCC(C)COc1ccc([C@@H](NC(=O)[C@@H](CC)c2ccccc2)C(=O)OC)cc1` (stereo not given in full), which agonist activity call is on record?
**A.** Active

**Q.** How did the agonist activity call turn out when `CCCC(C)COc1ccc([C@@H](NC(=O)[C@H](C)c2ccccc2)C(=O)OC)cc1` (stereo not given in full) was run?
**A.** Active

**Q.** For `CCCC(C)COc1ccc([C@@H](NC(=O)Cc2ccccc2)C(=O)OC)cc1` (stereo not given in full), which agonist activity call is on record?
**A.** Active

From ChEMBL document CHEMBL3875197, “Design, synthesis and pharmacological evaluation of 4-hydroxyphenylglycine and 4-hydroxyphenylglycinol derivatives as GPR88 agonists” (Bioorg Med Chem, 2017)
